Data published in ChEMBL document CHEMBL1132384, “Design, synthesis, and evaluation of chromen-2-ones as potent and selective human dopamine D4 antagonists” (J Med Chem, 1999).
Activity calls are given as the source filed them. The calls are words filed in the database; no cut-off is given here.

Legend:
D(4) dopamine receptor = target: T1, D(4) dopamine receptor (Homo sapiens, UniProt P21917); test: Binding affinity using [3H]spiperone displacement from cloned human Dopamine receptor D4.2 expressed in CHO-K1 cells; format: cell-based
T1 sequence (P21917 whole entry): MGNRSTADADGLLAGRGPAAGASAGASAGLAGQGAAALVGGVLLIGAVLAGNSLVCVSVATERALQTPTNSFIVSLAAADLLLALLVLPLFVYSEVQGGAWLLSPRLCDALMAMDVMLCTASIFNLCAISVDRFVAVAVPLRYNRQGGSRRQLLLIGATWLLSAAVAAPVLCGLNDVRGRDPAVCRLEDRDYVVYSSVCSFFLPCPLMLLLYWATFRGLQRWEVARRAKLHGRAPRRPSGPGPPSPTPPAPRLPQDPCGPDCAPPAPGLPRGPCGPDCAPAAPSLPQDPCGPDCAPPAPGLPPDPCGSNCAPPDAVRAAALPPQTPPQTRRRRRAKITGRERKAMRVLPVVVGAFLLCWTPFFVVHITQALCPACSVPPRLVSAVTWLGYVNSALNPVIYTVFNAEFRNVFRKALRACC

[1] = target: Dopamine D2 receptor (Homo sapiens); test: Binding affinity using [3H]spiperone against cloned human Dopamine receptor D2L expressed in CHO-K1 cells
[2] = target: T2, D(4) dopamine receptor (Homo sapiens) (UniProt P21917); test: Ratio of receptor binding towards D2 to D4 receptor
T2 sequence (whole entry): T1 sequence (P21917 whole entry)
How it was run: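 Ki from [3H]spiperone displacement at cloned human D2L and D4.2 receptors expressed in CHO-K1 cells. Six concentrations run in triplicate, fitted by nonlinear regression. Ratio taken as D2L Ki over D4.2 Ki.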

[3] = target: T2, D(4) dopamine receptor (Homo sapiens); test: Compound was tested for the inhibition of [3H]thymidine uptake in CHO p-5 cells transfected with human Dopamine receptor D4.2; format: functional, cell-based
How it was run: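 Antagonism of quinpirole (full agonist) stimulated mitogenesis in CHO cells expressing human D4.2. After 18 h, [3H]thymidine 0.25 μCi/well for 2 h, trypsin 1 h, then filtered and counted. Intrinsic activity taken relative to quinpirole; IC50 derived.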

Rattus norvegicus [4] = test: Compound was tested for the levels of hippocampal dopamine synthesis in rat after a dosage of 10 mg/kg intraperitoneally and expressed as % of control animals; format: functional, Hippocampus; details: route intraperitoneal
Rattus norvegicus [5] = test: Compound was tested for the levels of striatal dopamine synthesis in rat after a dosage of 10 mg/kg intraperitoneally and expressed as % of control animals; format: functional; details: route intraperitoneal
[6] = target: T3, 5-hydroxytryptamine receptor 1A (Mus musculus, UniProt Q64264); test: Compound was tested for binding affinity using [3H]8-OH-DPAT against 5-hydroxytryptamine 1A receptor
T3 sequence (Q64264 whole entry): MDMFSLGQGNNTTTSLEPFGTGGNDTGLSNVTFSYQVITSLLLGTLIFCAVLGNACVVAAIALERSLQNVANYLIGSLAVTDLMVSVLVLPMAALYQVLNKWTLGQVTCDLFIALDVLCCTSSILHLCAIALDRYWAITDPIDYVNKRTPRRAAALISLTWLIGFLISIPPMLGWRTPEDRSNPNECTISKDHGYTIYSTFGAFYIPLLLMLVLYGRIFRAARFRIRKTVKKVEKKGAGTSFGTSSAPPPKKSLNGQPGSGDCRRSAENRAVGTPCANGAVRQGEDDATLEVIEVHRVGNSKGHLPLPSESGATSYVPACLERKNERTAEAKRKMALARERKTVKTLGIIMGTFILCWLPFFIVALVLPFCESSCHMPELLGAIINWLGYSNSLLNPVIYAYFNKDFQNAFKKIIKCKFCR

[7] = target: 5-hydroxytryptamine receptor 2A (Bos taurus, UniProt Q75Z89); test: Compound was tested for binding affinity using [3H]ketanserin against 5-hydroxytryptamine 2 receptor
D(3) dopamine receptor = D(3) dopamine receptor (Homo sapiens, UniProt P35462); test: Compound was tested for binding affinity using [3H]spiperone against cloned human Dopamine receptor D3 expressed in CHO-K1 cells; format: cell-based
How it was run: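 Cloned human receptors expressed in CHO-K1 cells, displacement of [3H]spiperone; Ki from six concentrations run in triplicate, nonlinear regression.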

Mus musculus = test: Behavioral effect expressed as reversal of prepulse inhibition of acoustic startle in mice, ip; active at 30 mg/kg; format: functional, organism-based; parameters: dose 30 mg/kg
How it was run: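 Vehicle or test compound given ip 15 min before sc saline or apomorphine (0.25 mg/kg); 30-min session of 90 trials after 5-min 70 dB white-noise acclimation, prepulses 2–16 dB over background (20 ms), startle pulses 40 ms. %PPI from 16-dB prepulse; t-test; minimal effective dose reported.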

Rattus norvegicus [8] = test: Behavioral effect expressed as catalepsy test in rats, po; NA=Not active; format: functional, organism-based
How it was run: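 Rats dosed orally; front paws placed on an elevated bar, time (s) paws stayed on bar recorded over three consecutive 1-min trials, retested 2 h postdose. Value is mean response time for third trial.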

Rattus norvegicus [9] = test: Behavioral effect expressed as inhibition of spontaneous motor activity in rats, ip; NA=Not active; format: functional, organism-based
Rattus norvegicus [10] = test: Behavioral effect expressed as inhibition of amphetamine-stimulated locomotor activity in rats, ip; format: functional
[11] = target: T2, D(4) dopamine receptor (Homo sapiens); test: Compound was tested for the inhibition of [3H]-thymidine uptake in CHO p-5 cells transfected with Dopamine receptor D4.2; format: functional, cell-based
Rattus norvegicus [12] = test: Compound was tested for the levels of hippocampal dopamine synthesis in rat after a dosage of 10 mg/kg intraperitoneally and expressed as % of control; format: functional, Hippocampus; details: route intraperitoneal
How it was run: (§1)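 Rats given drug 10 mg/kg ip 60 min before and NSD 1015 (decarboxylase inhibitor) 30 min before decapitation; striatal and hippocampal DOPA by HPLC with electrochemical detection, as percentage increase over control; mean of 4 animals.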

Rattus norvegicus [13] = test: Compound was tested for the levels of striatal dopamine synthesis in rat after a dosage of 10 mg/kg intraperitoneally and expressed as % of control; format: functional; details: route intraperitoneal; how it was run: as §1

Chain of 5-hydroxytryptamine receptor 2A (Q75Z89 whole entry): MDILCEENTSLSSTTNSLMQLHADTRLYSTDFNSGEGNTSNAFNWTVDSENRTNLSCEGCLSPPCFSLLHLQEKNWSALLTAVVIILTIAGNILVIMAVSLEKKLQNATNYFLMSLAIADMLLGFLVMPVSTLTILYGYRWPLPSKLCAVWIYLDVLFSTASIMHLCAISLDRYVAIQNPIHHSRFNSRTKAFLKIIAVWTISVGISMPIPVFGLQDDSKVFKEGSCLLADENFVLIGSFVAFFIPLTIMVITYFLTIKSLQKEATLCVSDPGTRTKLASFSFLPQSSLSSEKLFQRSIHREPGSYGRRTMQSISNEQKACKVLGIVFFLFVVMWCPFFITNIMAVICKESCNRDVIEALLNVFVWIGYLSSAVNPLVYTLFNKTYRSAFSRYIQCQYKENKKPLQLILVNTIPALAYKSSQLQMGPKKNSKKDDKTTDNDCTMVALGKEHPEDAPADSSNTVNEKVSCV
Chain of D(3) dopamine receptor (P35462 whole entry): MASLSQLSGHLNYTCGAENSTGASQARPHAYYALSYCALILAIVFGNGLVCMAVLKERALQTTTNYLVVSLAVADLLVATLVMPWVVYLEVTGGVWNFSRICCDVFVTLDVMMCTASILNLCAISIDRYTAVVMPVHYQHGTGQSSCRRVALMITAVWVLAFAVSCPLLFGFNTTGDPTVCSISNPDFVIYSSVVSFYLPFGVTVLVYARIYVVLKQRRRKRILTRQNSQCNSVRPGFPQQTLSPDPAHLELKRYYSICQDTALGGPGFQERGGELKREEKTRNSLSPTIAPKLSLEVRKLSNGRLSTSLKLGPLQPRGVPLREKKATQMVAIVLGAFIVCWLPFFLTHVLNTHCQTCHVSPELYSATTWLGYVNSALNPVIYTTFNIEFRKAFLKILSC

| Structure (SMILES) | Ki (D(4) dopamine receptor) | Ki [1] | other results |
| --- | --- | --- | --- |
| COc1ccc(N2CCN(Cc3ccc4ccc(=O)oc4c3)CC2)cc1 | 0.075 µM |  |  |
| CCN(CCNCc1ccc2ccc(=O)oc2c1)c1ccccc1 | 2.66 µM |  |  |
| CCN(CCNc1ccccc1)Cc1ccc2ccc(=O)oc2c1 | 0.41 µM |  |  |
| CC(C)(C)c1ccc(N2CCN(Cc3ccc4ccc(=O)oc4c3)CC2)cc1 | 0.227 µM |  |  |
| O=c1ccc2ccc(CN3CCN(c4ccc(F)cc4)CC3)cc2o1 | 0.059 µM |  |  |
| O=c1ccc2ccc(CN3CCN(c4ccc(Cl)cc4)CC3)cc2o1 | 0.093 µM |  |  |
| Cc1cccc(N2CCN(Cc3ccc4oc(=O)ccc4c3)CC2)c1 | 0.074 µM |  |  |
| O=c1ccc2ccc(CN3CC=C(c4ccccc4)CC3)cc2o1 | 0.0044 µM | 0.121 µM |  |
| Cc1ccc(N2CCN(Cc3ccc4ccc(=O)oc4c3)CC2)cc1Cl | 0.0069 µM | 5.882 µM | Ratio [2]: 852; Intrinsic activity [3]: 0%; Control (Rattus norvegicus [4]): 27%; Control (Rattus norvegicus [5]): 19% |
| Cc1ccc(NCCNCc2ccc3ccc(=O)oc3c2)cc1 |  |  | Intrinsic activity [3]: 0% |
| O=c1ccc2ccc(CNCCNc3ccccc3)cc2o1 |  |  | Ki [6]: 3.71 µM; Ki [7]: > 4.35 µM; Ki (D(3) dopamine receptor): 0.424 µM; Intrinsic activity [3]: 0%; Behavioral effect (Mus musculus): Active; Control (Rattus norvegicus [8]): inactive; Control (Rattus norvegicus [9]): inactive; ED50 (Rattus norvegicus [10]): 3 mg/kg; Control (Rattus norvegicus [4]): 32%; Control (Rattus norvegicus [5]): 20% |

More lines, main results first:

| Ki (D(4) dopamine receptor) | Ki [1] | Structure (SMILES) | other results |
| --- | --- | --- | --- |
| 0.014 µM | 0.433 µM | Cc1ccc(N2CCN(Cc3ccc4ccc(=O)oc4c3)CC2)cc1C |  |
| 0.032 µM | 4.4 µM | Cc1cccc(N2CCN(Cc3ccc4ccc(=O)oc4c3)CC2)c1 |  |
| 0.027 µM | 5.3 µM | O=c1ccc2ccc(CN3CCN(c4ccccc4)CC3)cc2o1 |  |
| 0.016 µM | 1.94 µM | Cc1ccccc1N1CCN(Cc2ccc3ccc(=O)oc3c2)CC1 |  |
| 0.019 µM |  | O=c1ccc2ccc(CN3CCC(c4ccccc4)CC3)cc2o1 |  |
| 0.011 µM | 5.836 µM | Cc1ccc(N2CCN(Cc3ccc4oc(=O)ccc4c3)CC2)cc1 | Intrinsic activity [11]: 0%; Control (Rattus norvegicus [12]): -16%; Control (Rattus norvegicus [13]): 22% |
